Source: ChEMBL document CHEMBL3407415, “Synthesis and anticancer activities of ceritinib analogs modified in the terminal piperidine ring” (Eur J Med Chem, 2015)
Active and inactive are the calls of the source. The calls are words filed in the database; no cut-off is given here.

Experiments:
NCI-H2228 [1] = assay: Cytotoxicity against human NCI-H2228 cells assessed as cell viability after 72 hrs by MTS assay; format: functional, cell-based; details: NCI-H2228, 72 h
Outline: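 H2228 cells seeded and grown 24 h, then exposed in triplicate to a range of concentrations for 72 h at 37 °C, 5% CO₂. MTS (5 mg/mL solution) added for 4 h, medium removed, plates shaken, absorbance read at 570 nm. Inhibition computed against controls. IC50 = concentration giving 50% growth inhibition.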

NCI-H2228 [2] = assay: Antitumor activity against human NCI-H2228 cells xenografted in Rowett nude rat assessed as tumor growth inhibition at 38.28 mg/kg/day, po administered for 14 days measured on day 15 relative to vehicle-treated control; format: functional; details: read-out: TGI
Outline: (§1)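 RNU nude rats carrying H2228 tumours, randomized at mean tumour size 150 mm³ (n = 6 per group). Dosed by oral gavage, vehicle 0.5% MC/0.5% Tween 80, 10 μL/g body weight, daily for 14 days starting day 15 post-implant. Tumour volume = ab²/2. Rats killed after 14 days and tumours excised and weighed. Inhibition = (control mean tumour weight − treated mean)/control mean × 100%.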

Rattus norvegicus [3] = assay: Toxicity in Rowett nude rat xenografted with human NCI-H2228 cells assessed as body weight reduction at 38.28 mg/kg/day, po administered for 14 days measured during compound treatment; format: organism-based; set-up: route oral; details: in vivo, 336 h
Outline: (§2)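 H2228 xenograft-bearing RNU nude rats (n = 6 per group, mean starting tumour 150 mm³) given daily oral gavage in 0.5% MC/0.5% Tween 80, 10 μL/g, for 14 consecutive days. Body weight tracked regularly throughout dosing.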

Rattus norvegicus [4] = assay: Prodrug conversion in Sprague-Dawley rat assessed as release of ceritinib in plasma at 38.28 mg/kg, po measured over 24 hrs by HPLC analysis; format: ADME, organism-based; set-up: dose 38.28 mg/kg, route oral; details: in vivo
Outline: (§3)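 Male SD rats, 200–220 g, randomized into three groups (n = 4). Single oral gavage dose in 0.5% MC/0.5% Tween 80 at 10 μL/g. Plasma sampled at 0.5, 1, 3, 5, 8 and 24 h, deproteinized with ethyl acetate, vortexed and centrifuged at 4000 rpm for 5 min. Organic phase analysed for ceritinib by HPLC.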

NCI-H2228 [5] = assay: Antitumor activity against human NCI-H2228 cells xenografted in Rowett nude rat assessed as tumor growth inhibition at 30 mg/kg/day, po administered for 14 days measured on day 15; format: functional, organism-based; outline: as §1
Plasma = assay: Drug uptake in Sprague-Dawley rat plasma at 25 mg/kg, po measured over 24 hrs by HPLC analysis; format: ADME, organism-based; set-up: dose 25 mg/kg, route oral; details: in vivo; outline: as §3
NCI-H2228 [6] = assay: Antitumor activity against human NCI-H2228 cells xenografted in Rowett nude rat assessed as tumor growth inhibition at 36.24 mg/kg/day, po administered for 14 days measured on day 15; format: functional, organism-based; outline: as §1
Rattus norvegicus [7] = assay: Toxicity in Rowett nude rat xenografted with human NCI-H2228 cells assessed as body weight reduction at 36.24 mg/kg/day, po administered for 14 days measured during compound treatment; format: organism-based; set-up: route oral; details: in vivo, 336 h; outline: as §2
Rattus norvegicus [8] = assay: Prodrug conversion in Sprague-Dawley rat assessed as release of ceritinib in plasma at 36.24 mg/kg, po measured over 24 hrs by HPLC analysis; format: ADME, organism-based; set-up: dose 36.24 mg/kg, route oral; details: in vivo; outline: as §3

CCCCCOC(=O)N1CCC(c2cc(OC(C)C)c(Nc3ncc(Cl)c(Nc4ccccc4S(=O)(=O)C(C)C)n3)cc2C)CC1 was tested, and the IC50 (NCI-H2228 [1]) was 67200 nM.

In the case of Cc1cc(Nc2ncc(Cl)c(Nc3ccccc3S(=O)(=O)C(C)C)n2)c(OC(C)C)cc1C1CCN(C(=O)OCOP(=O)(O)O)CC1, the IC50 (NCI-H2228 [1]) is reported as 24 nM, the inhibition in vivo at 38.28 mg/kg/day (NCI-H2228 [2]) is reported as 80% and the Activity (Rattus norvegicus [3]) is reported as “Non-toxic”. For the same compound, the Drug metabolism (Rattus norvegicus [4]) was “metabolite_notdetected”.

With Cc1cc(Nc2ncc(Cl)c(Nc3ccccc3S(=O)(=O)C(C)C)n2)c(OC(C)C)cc1C1CCNCC1 [CERITINIB] the IC50 (NCI-H2228 [1]) was 103 nM, the TGI (NCI-H2228 [5]) was “Active” and the Drug uptake (Plasma) was “Active”.

Cc1cc(Nc2ncc(Cl)c(Nc3ccccc3S(=O)(=O)C(C)C)n2)c(OC(C)C)cc1C1CCN(P(=O)(OCc2ccccc2)OCc2ccccc2)CC1 showed an IC50 (NCI-H2228 [1]) of 2690 nM.

COC(=O)N1CCC(c2cc(OC(C)C)c(Nc3ncc(Cl)c(Nc4ccccc4S(=O)(=O)C(C)C)n3)cc2C)CC1 gave an IC50 (NCI-H2228 [1]) of 1110 nM.

With CCOC(=O)N1CCC(c2cc(OC(C)C)c(Nc3ncc(Cl)c(Nc4ccccc4S(=O)(=O)C(C)C)n3)cc2C)CC1 the IC50 (NCI-H2228 [1]) was 1200 nM.

In the case of Cc1cc(Nc2ncc(Cl)c(Nc3ccccc3S(=O)(=O)C(C)C)n2)c(OC(C)C)cc1C1CCN(P(=O)(O)OCc2ccccc2)CC1, the IC50 (NCI-H2228 [1]) is reported as 57.4 nM.

Compound CCC(C)OC(=O)N1CCC(c2cc(OC(C)C)c(Nc3ncc(Cl)c(Nc4ccccc4S(=O)(=O)C(C)C)n3)cc2C)CC1 (stereo not given) has an IC50 (NCI-H2228 [1]) of 7400 nM.

For CCOP(=O)(OCC)N1CCC(c2cc(OC(C)C)c(Nc3ncc(Cl)c(Nc4ccccc4S(=O)(=O)C(C)C)n3)cc2C)CC1, the IC50 (NCI-H2228 [1]) was 571 nM.

For Cc1cc(Nc2ncc(Cl)c(Nc3ccccc3S(=O)(=O)C(C)C)n2)c(OC(C)C)cc1C1CCN(C(=O)OCOP(=O)(OCc2ccccc2)OCc2ccccc2)CC1, the IC50 (NCI-H2228 [1]) was 1040 nM.

With CC(=O)OCOC(=O)N1CCC(c2cc(OC(C)C)c(Nc3ncc(Cl)c(Nc4ccccc4S(=O)(=O)C(C)C)n3)cc2C)CC1 the IC50 (NCI-H2228 [1]) was 120 nM, the TGI (NCI-H2228 [6]) was “inactive” and the Activity (Rattus norvegicus [7]) was “Non-toxic”. The Drug metabolism (Rattus norvegicus [8]) was “metabolite_notdetected”.

Cc1cc(Nc2ncc(Cl)c(Nc3ccccc3S(=O)(=O)C(C)C)n2)c(OC(C)C)cc1C1CCN(P(=O)(Oc2ccccc2)Oc2ccccc2)CC1 was tested, and the IC50 (NCI-H2228 [1]) was 14400 nM.
